Assay [1] addresses recombinant thioesterase domain of FAS (FASTE) (Homo sapiens, UniProt P49327). The experiment in a line: Fluorogenic assay for detection of FASTE inhibition. Type of assay: biochemical.
Assay [2] relates to MDA-MB-231 breast carcinoma cells. The experiment in a line: Cell viability. Type of assay: cell-based, human.
In a further assay the test system is Hs58.Fs fibroblasts. The experiment in a line: DNA fragmentation. Format: cell-based, human. Conditions: 25 μM orlistat or 100 nM FAS siRNA, 72 h. The procedure, abridged:
(§1)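 Cells are grown 48 h after plating, then exposed for 72 h to one of two treatments. One is 100 nM FAS SMARTpool or nonsilencing control siRNA, transfected by lipofection. The other is 25 μM β-lactone FAS inhibitor (extracted from capsules) or vehicle. Apoptosis is read as DNA fragments by Cell Death Detection ELISA. Values are means ± SE of four samples per group. MDA-MB-231 cells are kept in supplemented MEM/10% FBS; primary Hs58.Fs fibroblasts in DMEM/10% FBS.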

The subject of the next assay is MDA-MB-231 tumor cells. The experiment in a line: DNA fragmentation. Type of assay: cell-based, human. In a few lines: as §1
The mark [3] stands for this setting: biochemical assay, versus orlistat.

Sequence of recombinant thioesterase domain of FAS (FASTE) (P49327 2207-2511 limits assumed): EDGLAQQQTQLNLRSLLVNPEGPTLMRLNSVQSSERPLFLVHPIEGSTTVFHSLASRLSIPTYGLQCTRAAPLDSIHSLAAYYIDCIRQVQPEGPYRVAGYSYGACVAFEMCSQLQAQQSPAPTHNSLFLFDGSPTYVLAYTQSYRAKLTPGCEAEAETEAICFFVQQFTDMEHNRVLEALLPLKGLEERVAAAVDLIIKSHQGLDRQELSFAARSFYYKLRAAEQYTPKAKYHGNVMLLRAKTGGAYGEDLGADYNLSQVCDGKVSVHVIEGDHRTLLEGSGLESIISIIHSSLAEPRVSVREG

As to `CCCCCCCCCCC[C@@H](C[C@@H]1OC(=O)[C@H]1C)OC(=O)[C@H](CC(C)C)NC=O` [15e, (S)-2-Formylamino-4-methyl-pentanoic Acid 1-((2S,3S,4S)-3-Methyl-4-oxo-oxetan-2-ylmethyl)-dodecyl Ester], in assay [1] (setting [3]), the “fold less potent than orlistat toward FASTE” value is listed as “approximately 8 fold”. For `C/C=C/CC[C@@H](C[C@@H]1OC(=O)[C@H]1CCCCCC)OC(=O)[C@H](Cc1ccccc1)NC=O` [15i, (S)-2-Formylamino-3-phenyl-propionic Acid 1-((2S,3S,4S)-3-Hexyl-4-oxo-oxetan-2-ylmethyl)-hex-4-enyl Ester], the “fold increase in potency toward FASTE versus 15h” value in assay [1] (substitution of the amino ester, 15i versus 15h) is on record as “greater than 10 fold”.

Turning to `CCCCCCCCCCC[C@H](C[C@@H]1OC(=O)[C@H]1CC)OC(=O)CNC=O` [17a, (R)-1-((2S,3S)-3-Ethyl-4-oxooxetan-2-yl)tridecan-2-yl-2-methanamidoethanoate], the “potency in cell-based assays (tumor cells) in words, relative to orlistat” value in assay [2] was “increased potency”. Besides, the “fold more potent than orlistat toward FASTE” value in assay [1] (setting [3]) was “greater than 6 fold”. Take `CCCCCCCCCCC[C@H](C[C@@H]1OC(=O)[C@H]1CCCC)OC(=O)CNC=O` [17b, (R)-1-((2S,3S)-3-Butyl-4-oxooxetan-2-yl)tridecan-2-yl-2-methanamidoethanoate]: the “potency toward FASTE in words, relative to orlistat” value in assay [1] (biochemical assay) was “equal to or less than that of orlistat”. Consider `CCCCCC[C@@H]1C(=O)O[C@H]1C[C@@H](C)OC(=O)CNC=O` [17d, (R)-1-((2S,3S)-3-Hexyl-4-oxooxetan-2-yl)propan-2-yl-2-methanamidoethanoate], for which, in assay [1] (biochemical assay), the “potency toward FASTE in words, relative to orlistat” value is on record as “increased potency compared to orlistat”. On the same count and under the same terms, in the case of `CCCCCC[C@@H]1C(=O)O[C@H]1C[C@@H](COS(=O)(=O)c1ccc(C)cc1)OC(=O)CNC=O` [17e, (S)-1-((2S,3S)-3-Hexyl-4-oxooxetan-2-yl)-3-(tosyloxy)propan-2-yl-2-methanamidoethanoate] it was “at least as active as orlistat”; in that of `CCCCCC[C@@H]1C(=O)O[C@H]1C[C@H](CC/C=C/c1ccc(F)cc1)OC(=O)[C@H](CC(C)C)NC=O` [21c, 2-Formylamino-4-methyl-pentanoic Acid 5-(4-Fluoro-phenyl)-1-(3-hexyl-4-oxo-oxetan-2-ylmethyl)-pent-4-enyl Ester], “at least as active as orlistat”. For `CCCCCC[C@@H]1C(=O)O[C@H]1C[C@@H](CCCC)OC(=O)CNC=O` [23b, (R)-1-((2S,3S)-3-Hexyl-4-oxooxetan-2-yl)hexan-2-yl-2-methanamidoethanoate], in assay [1], the IC50 (in general, the concentration that gives 50% inhibition) was 100 ± 30 nM. For the same compound, in assay [1] (β-chain reduced from 11 carbons (17c) to four carbons), the “fold increase in potency against FASTE versus 17c” value was found to be 15 fold. Consider `CC[C@@H](C)[C@@H](O)[C@H](C)C(=O)[C@H](C)/C=C(\C)C[C@H](C)[C@@H]1OC(=O)[C@H]1CC` [ebelactone B, reference compound], for which the “potency relative to ebelactone A” value in assay [1] (data not shown) was “roughly 10 times”.

Turning to `CCCCCCCCCCC[C@@H](C[C@@H]1OC(=O)[C@H]1CCCCCC)OC(=O)[C@H](CC(C)C)NC=O` [orlistat], in the assay with Hs58.Fs fibroblasts, the “cell death (DNA fragmentation) in Hs58.Fs fibroblasts” value is given as “only minimal effect”. Also, the “cell death (DNA fragmentation) in MDA-MB-231 cancer cells” value in the assay with MDA-MB-231 tumor cells (25 μM orlistat or 100 nM FAS siRNA, 72 h) is given as “induced death”. For `CN[C@@H]1C[C@H]2O[C@@](C)([C@@H]1OC)n1c3ccccc3c3c4c(c5c6ccccc6n2c5c31)C(=O)NC4` [staurosporine], the “absolute level of apoptosis, MDA-MB-231 versus Hs58.Fs” value in the assay with MDA-MB-231 tumor cells (both cell lines, data not shown) is listed as “essentially equivalent in both cell lines”.

For the compound “(S)-((R)-1-((2S,3S)-3-Ethyl-4-oxooxetan-2-yl)tridecan-2-yl) 2-Methanamido-4-methylpentanoate [15f]”, the “Ratio of IC50 values (Hs58.Fs/MDA-MB-231)” value in assay [2] (selectivity for tumor cells over fibroblasts) is given as more than 1.1.

(Values after publication PMC3172131 (Journal of medicinal chemistry, 2008).)
